Tests used:
Type in all cases: ADME, organism-based
[1] = Biodistribution in PC3 PIP tumor of PSMA expressing human PC3 PIP and PSMA deficient human PC3 flu cells xenografted SCID mouse at 2 uCi, iv after 30 mins; details: in vivo, 0.5 h
Method in brief: (§1)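 Male SCID mice carried subcutaneous PSMA+ PC-3 PIP (left shoulder) and PC-3 flu (right shoulder) xenografts, 1-5 × 10^6 cells in HBSS, and were used at 3-5 mm tumor diameter. Tail-vein injection of 2 µCi radioligand; four mice per time point, killed by cervical dislocation. %ID/g from a standard dilution of the dose, decay-corrected, mean ± SD; PIP tumor:organ ratios.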

Urinary bladder [2] = experiment: Biodistribution in bladder of PSMA expressing human PC3 PIP and PSMA deficient human PC3 flu cells xenografted SCID mouse at 2 uCi, iv after 60 mins; details: in vivo, 1 h
[3] = Ratio of drug level in tumor to stomach of human PSMA expressing PC3 PIP and PSMA deficient human PC3 flu cells xenografted SCID mouse at 2 uCi, iv after 60 mins; details: in vivo, 1 h
Method in brief: (§2)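 Male SCID mice carried subcutaneous xenografts: PSMA+ PC-3 PIP behind the left shoulder and PSMA− PC-3 flu behind the right, 1–5 × 10^6 cells in HBSS. Mice were used at 3–5 mm tumor diameter. 2 μCi was given by tail vein, and 4 mice per time point were killed by cervical dislocation. %ID/g came from a standard dilution of the dose, decay-corrected. Ratio is PIP tumor %ID/g to organ %ID/g.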

Blood [4] = experiment: Biodistribution in blood of PSMA expressing human PC3 PIP and PSMA deficient human PC3 flu cells xenografted SCID mouse at 2 uCi, iv after 5 hrs; details: in vivo
[5] = Ratio of drug level in tumor to small intestine of human PSMA expressing PC3 PIP and PSMA deficient human PC3 flu cells xenografted SCID mouse at 2 uCi, iv after 30 mins; details: in vivo, 0.5 h; method in brief: as §2
[6] = Ratio of drug level in tumor to heart of human PSMA expressing PC3 PIP and PSMA deficient human PC3 flu cells xenografted SCID mouse at 2 uCi, iv after 60 mins; details: in vivo, 1 h; method in brief: as §1
Kidney [7] = experiment: Biodistribution in kidney of PSMA expressing human PC3 PIP and PSMA deficient human PC3 flu cells xenografted SCID mouse at 2 uCi, iv after 30 mins; details: in vivo, 0.5 h
[8] = Ratio of drug level in tumor to spleen of human PSMA expressing PC3 PIP and PSMA deficient human PC3 flu cells xenografted SCID mouse at 2 uCi, iv after 60 mins; details: in vivo, 1 h; method in brief: as §2
[9] = Ratio of drug level in tumor to large intestine of human PSMA expressing PC3 PIP and PSMA deficient human PC3 flu cells xenografted SCID mouse at 2 uCi, iv after 30 mins; details: in vivo, 0.5 h; method in brief: as §1
Heart [10] = experiment: Biodistribution in heart of PSMA expressing human PC3 PIP and PSMA deficient human PC3 flu cells xenografted SCID mouse at 2 uCi, iv after 60 mins; details: in vivo, 1 h
Heart [11] = experiment: Biodistribution in heart of PSMA expressing human PC3 PIP and PSMA deficient human PC3 flu cells xenografted SCID mouse at 2 uCi, iv after 2 hrs; details: in vivo
Lung = experiment: Biodistribution in lung of PSMA expressing human PC3 PIP and PSMA deficient human PC3 flu cells xenografted SCID mouse at 2 uCi, iv after 2 hrs; details: in vivo
[12] = Ratio of drug level in tumor to blood of human PSMA expressing PC3 PIP and PSMA deficient human PC3 flu cells xenografted SCID mouse at 2 uCi, iv after 30 mins
Method in brief: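 Male SCID mice carried subcutaneous xenografts of PSMA+ PC-3 PIP cells behind the left shoulder and PSMA− PC-3 flu cells behind the right (1–5 × 10^6 cells in HBSS), used at a tumour diameter of 3–5 mm. Each mouse received 2 μCi of radioiodinated tracer via the tail vein. Tissues were harvested at each time point for %ID/g against a standard dilution of the dose, decay-corrected. Ratios are PIP tumour:organ.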

Liver = experiment: Biodistribution in liver of PSMA expressing human PC3 PIP and PSMA deficient human PC3 flu cells xenografted SCID mouse at 2 uCi, iv after 5 hrs; details: in vivo
[13] = Ratio of drug level in tumor to kidney of human PSMA expressing PC3 PIP and PSMA deficient human PC3 flu cells xenografted SCID mouse at 2 uCi, iv after 30 mins; details: in vivo, 0.5 h; method in brief: as §1
[14] = Biodistribution in large intestine of PSMA expressing human PC3 PIP and PSMA deficient human PC3 flu cells xenografted SCID mouse at 2 uCi, iv after 2 hrs; details: in vivo; method in brief: as §1
Stomach [15] = experiment: Biodistribution in stomach of PSMA expressing human PC3 PIP and PSMA deficient human PC3 flu cells xenografted SCID mouse at 2 uCi, iv after 30 mins; details: in vivo, 0.5 h
[16] = Ratio of drug level in tumor to large intestine of human PSMA expressing PC3 PIP and PSMA deficient human PC3 flu cells xenografted SCID mouse at 2 uCi, iv after 5 hrs; details: in vivo; method in brief: as §1
[17] = Ratio of drug level in tumor to pancreas of human PSMA expressing PC3 PIP and PSMA deficient human PC3 flu cells xenografted SCID mouse at 2 uCi, iv after 60 mins; details: in vivo, 1 h; method in brief: as §2
Urinary bladder [18] = experiment: Biodistribution in bladder of PSMA expressing human PC3 PIP and PSMA deficient human PC3 flu cells xenografted SCID mouse at 2 uCi, iv after 2 hrs; details: in vivo
[19] = Biodistribution in small intestine of PSMA expressing human PC3 PIP and PSMA deficient human PC3 flu cells xenografted SCID mouse at 2 uCi, iv after 2 hrs; details: in vivo; method in brief: as §1
Kidney [20] = experiment: Biodistribution in kidney of PSMA expressing human PC3 PIP and PSMA deficient human PC3 flu cells xenografted SCID mouse at 2 uCi, iv after 2 hrs; details: in vivo
[21] = Biodistribution in small intestine of PSMA expressing human PC3 PIP and PSMA deficient human PC3 flu cells xenografted SCID mouse at 2 uCi, iv after 5 hrs; details: in vivo; method in brief: as §1
Stomach [22] = experiment: Biodistribution in stomach of PSMA expressing human PC3 PIP and PSMA deficient human PC3 flu cells xenografted SCID mouse at 2 uCi, iv after 60 mins; details: in vivo, 1 h
[23] = Ratio of drug level in tumor to bladder of human PSMA expressing PC3 PIP and PSMA deficient human PC3 flu cells xenografted SCID mouse at 2 uCi, iv after 30 mins; details: in vivo, 0.5 h; method in brief: as §1
Blood [24] = experiment: Biodistribution in blood of PSMA expressing human PC3 PIP and PSMA deficient human PC3 flu cells xenografted SCID mouse at 2 uCi, iv after 2 hrs; details: in vivo
[25] = Ratio of drug level in tumor to heart of human PSMA expressing PC3 PIP and PSMA deficient human PC3 flu cells xenografted SCID mouse at 2 uCi, iv after 5 hrs; details: in vivo; method in brief: as §1
[26] = Ratio of drug level in tumor to spleen of human PSMA expressing PC3 PIP and PSMA deficient human PC3 flu cells xenografted SCID mouse at 2 uCi, iv after 2 hrs; details: in vivo; method in brief: as §2
[27] = Ratio of drug level in tumor to pancreas of human PSMA expressing PC3 PIP and PSMA deficient human PC3 flu cells xenografted SCID mouse at 2 uCi, iv after 30 mins; details: in vivo, 0.5 h; method in brief: as §1

O=C(O)CC[C@H](NC(=O)N[C@@H](CCCCNC(=O)c1ccc([18F])cc1)C(=O)O)C(=O)O
Drug uptake [1]: 8.6 % ID/g | Drug uptake (Urinary bladder [2]): 17 % ID/g | Ratio [3]: 26 | Drug uptake (Blood [4]): 0.03 % ID/g | Ratio [5]: 5 | Ratio [6]: 35 | Drug uptake (Kidney [7]): 72 % ID/g | Ratio [8]: 1 | Ratio [9]: 7 | Drug uptake (Heart [10]): 0.2 % ID/g | Drug uptake (Heart [11]): 0.15 % ID/g | Drug uptake (Lung): 1 % ID/g | Kp at 0.5 h [12]: 3 | Drug uptake (Liver): 1 % ID/g | Ratio [13]: 0.1 | Drug uptake [14]: 0.2 % ID/g | Drug uptake (Stomach [15]): 0.8 % ID/g | Ratio [16]: 6 | Ratio [17]: 21 | Drug uptake (Urinary bladder [18]): 11 % ID/g | Drug uptake [19]: 0.3 % ID/g | Drug uptake (Kidney [20]): 29 % ID/g | Drug uptake [21]: 0.1 % ID/g | Drug uptake (Stomach [22]): 0.25 % ID/g | Ratio [23]: 1 | Drug uptake (Blood [24]): 0.4 % ID/g | Ratio [25]: 117 | Ratio [26]: 1 | Ratio [27]: 11
